{"source": "paper PMC7528620", "about": "(Clinical cancer research : an official journal of the …, 2019)", "key": {"CYP2C19": {"molecular_target": "CYP2C19 (Homo sapiens, UniProt P33261)", "sequence (P33261 whole entry)": "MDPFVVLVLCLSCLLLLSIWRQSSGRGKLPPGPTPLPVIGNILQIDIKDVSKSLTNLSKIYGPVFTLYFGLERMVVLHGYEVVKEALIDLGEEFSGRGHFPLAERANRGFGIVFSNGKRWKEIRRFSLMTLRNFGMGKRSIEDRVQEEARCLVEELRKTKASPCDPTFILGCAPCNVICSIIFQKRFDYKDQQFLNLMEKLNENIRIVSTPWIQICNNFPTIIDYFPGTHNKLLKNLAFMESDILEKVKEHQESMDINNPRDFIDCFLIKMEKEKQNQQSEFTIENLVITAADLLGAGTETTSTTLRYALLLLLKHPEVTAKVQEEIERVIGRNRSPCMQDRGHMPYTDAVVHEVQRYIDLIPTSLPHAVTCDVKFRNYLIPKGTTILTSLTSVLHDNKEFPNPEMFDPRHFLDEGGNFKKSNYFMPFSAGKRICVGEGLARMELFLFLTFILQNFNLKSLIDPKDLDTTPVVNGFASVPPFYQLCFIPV", "test": "In vitro metabolism studies", "type": "in vitro ADME"}, "[1]": {"test": "Plasma pharmacokinetics, study INCB 54329-101", "type": "in vivo, human", "summary_of_the_method": "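Plasma PK used noncompartmental analysis in patients given ≥1 dose with ≥1 PK sample. Oral dosing was 15–30 mg QD or 15–25 mg BID, continuous or intermittent; the first 3 patients also received a single 5-mg PK dose at day 0. Steady-state oral clearance (CLss/F) and terminal half-life are reported as mean with SD.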"}, "[2]": {"system": "patients with advanced malignancies", "test": "Safety and tolerability, phase 1/2 study INCB 54329-101", "type": "in vivo", "conditions": "for TRAEs (any): all treatment groups; for TRAE thrombocytopenia: incl. platelet counts decreased"}, "CYP3A4": {"molecular_target": "CYP3A4 (Homo sapiens, UniProt P08684)", "sequence (P08684 whole entry)": "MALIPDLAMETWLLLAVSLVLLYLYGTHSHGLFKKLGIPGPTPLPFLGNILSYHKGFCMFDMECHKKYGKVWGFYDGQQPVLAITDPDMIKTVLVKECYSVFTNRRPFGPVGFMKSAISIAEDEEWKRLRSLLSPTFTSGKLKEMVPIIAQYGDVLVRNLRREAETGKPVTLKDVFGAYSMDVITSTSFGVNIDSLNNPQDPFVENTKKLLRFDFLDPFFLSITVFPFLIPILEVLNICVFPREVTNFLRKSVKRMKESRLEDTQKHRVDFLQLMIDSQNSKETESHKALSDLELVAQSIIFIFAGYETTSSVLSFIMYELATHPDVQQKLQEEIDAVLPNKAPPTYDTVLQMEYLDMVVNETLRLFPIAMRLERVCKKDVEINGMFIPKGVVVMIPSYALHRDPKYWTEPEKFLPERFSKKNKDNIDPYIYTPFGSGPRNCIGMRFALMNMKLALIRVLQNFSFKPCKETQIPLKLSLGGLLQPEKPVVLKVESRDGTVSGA", "test": "In vitro metabolism studies", "type": "in vitro ADME"}, "advanced malignancies": {"system": "advanced malignancies", "test": "Objective response assessment, study INCB 54329-101", "type": "in vivo, human", "summary_of_the_method": "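Open-label phase 1/2 monotherapy study in adults (≥18 y) with relapsed/refractory advanced malignancies and ECOG ≤1. Oral dosing was 15–30 mg QD or 15–25 mg BID, continuous or intermittent (5/2, 4/3, 7/7 days on/off), in 21-day cycles. Part 2 used intrapatient titration from 20 mg BID. Response was assessed with malignancy-specific criteria in patients with ≥1 dose, measurable/evaluable baseline disease and ≥1 post-baseline assessment.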"}, "[3]": {"system": "patients with advanced solid tumors", "conditions": "36 patients with advanced solid tumors; cited from earlier work"}}, "note": "Marks after values point to notes of the source that are not given here.", "data": [{"smiles": "Cc1noc(C)c1-c1ccc2[nH]c(=O)n3c2c1OC[C@@H]3c1ccccn1", "note": "[INCB054329]", "values": [{"measurement": "metabolism by CYP2C19", "setting": "CYP2C19", "result": "metabolized"}, {"measurement": "half-life", "setting": "[1]; as summarised in discussion", "result": "< 5", "unit": "h"}, {"measurement": "oral clearance CLss/F, mean [SD]", "setting": "[1]; overall, oral dosing, patients", "result": "95.5 [135] L/h"}, {"measurement": "terminal elimination half-life t1/2, mean [SD]", "setting": "[1]; overall, oral dosing, patients", "result": "2.24 [2.03] hours"}, {"measurement": "patients with ≥1 any grade TRAE", "setting": "[2]; 69 enrolled patients", "result": 78, "unit": "%"}, {"measurement": "MTD per protocol", "setting": "[2]; Part 1 TGA", "result": "not reached"}, {"measurement": "DLTs", "setting": "[2]; Part 1 TGA, both grade 4 thrombocytopenia at 30 mg QD and 22.5 mg BID", "result": 2, "unit": "DLTs"}, {"measurement": "DLTs", "setting": "[2]; Part 1 TGB, 20 mg BID", "result": "No DLTs"}, {"measurement": "TRAEs leading to dose interruptions", "setting": "[2]; Part 1 TGB, due to grade 3 hyperglycemia", "result": 2, "unit": "patients"}, {"measurement": "tolerability of the 20 mg BID starting dose", "setting": "[2]; Part 2 dose titration", "result": "not tolerated"}, {"measurement": "patients requiring dose interruption due to TRAEs", "setting": "[2]; Part 2 dose titration, 20 mg BID start, 11 patients", "result": 45, "unit": "%"}, {"measurement": "incidence of TRAE anemia", "setting": "[2]; any grade", "result": 10, "unit": "%"}, {"measurement": "incidence of TRAE decreased appetite", "setting": "[2]; any grade", "result": 26, "unit": "%"}, {"measurement": "incidence of TRAE fatigue", "setting": "[2]; any grade", "result": 29, "unit": "%"}, {"measurement": "incidence of TRAE nausea", "setting": "[2]; any grade", "result": 35, "unit": "%"}, {"measurement": "incidence of TRAE thrombocytopenia", "setting": "[2]; any grade", "result": 33, "unit": "%"}, {"measurement": "incidence of TRAE vomiting", "setting": "[2]; any grade", "result": 10, "unit": "%"}, {"measurement": "TRAEs (any)", "setting": "[2]; any grade, n = 69", "result": "54 (78) n (%)"}, {"measurement": "TRAE anemia", "setting": "[2]; any grade, n = 69", "result": "7 (10) n (%)"}, {"measurement": "TRAE decreased appetite", "setting": "[2]; any grade, n = 69", "result": "18 (26) n (%)"}, {"measurement": "TRAE diarrhea", "setting": "[2]; any grade, n = 69", "result": "12 (17) n (%)"}, {"measurement": "TRAE dysgeusia", "setting": "[2]; any grade, n = 69", "result": "9 (13) n (%)"}, {"measurement": "TRAE fatigue", "setting": "[2]; any grade, n = 69", "result": "20 (29) n (%)"}, {"measurement": "TRAE hyperglycemia", "setting": "[2]; any grade, n = 69", "result": "3 (4)^c n (%)"}, {"measurement": "TRAE nausea", "setting": "[2]; any grade, n = 69", "result": "24 (35) n (%)"}, {"measurement": "TRAE vomiting", "setting": "[2]; any grade, n = 69", "result": "7 (10) n (%)"}, {"measurement": "TRAE thrombocytopenia", "setting": "[2]; any grade, n = 69", "result": "23 (33) n (%)"}, {"measurement": "incidence of TRAE AST increased", "setting": "[2]; grade ≥3", "result": 4, "unit": "%"}, {"measurement": "incidence of TRAE anemia", "setting": "[2]; grade ≥3", "result": 6, "unit": "%"}, {"measurement": "incidence of TRAE hyperglycemia", "setting": "[2]; grade ≥3", "result": 3, "unit": "%"}, {"measurement": "incidence of TRAE neutropenia", "setting": "[2]; grade ≥3", "result": 6, "unit": "%"}, {"measurement": "TRAEs (any)", "setting": "[2]; grade ≥3, n = 69", "result": "16 (23) n (%)"}, {"measurement": "TRAE anemia", "setting": "[2]; grade ≥3, n = 69", "result": "4 (6) n (%)"}, {"measurement": "TRAE decreased appetite", "setting": "[2]; grade ≥3, n = 69", "result": "0 (0) n (%)"}, {"measurement": "TRAE diarrhea", "setting": "[2]; grade ≥3, n = 69", "result": "0 (0) n (%)"}, {"measurement": "TRAE dysgeusia", "setting": "[2]; grade ≥3, n = 69", "result": "0 (0) n (%)"}, {"measurement": "TRAE fatigue", "setting": "[2]; grade ≥3, n = 69", "result": "0 (0) n (%)"}, {"measurement": "TRAE hyperglycemia", "setting": "[2]; grade ≥3, n = 69", "result": "2 (3) n (%)"}, {"measurement": "TRAE nausea", "setting": "[2]; grade ≥3, n = 69", "result": "1 (1) n (%)"}, {"measurement": "TRAE vomiting", "setting": "[2]; grade ≥3, n = 69", "result": "1 (1) n (%)"}, {"measurement": "TRAE thrombocytopenia", "setting": "[2]; grade ≥3, n = 69", "result": "9 (13) n (%)"}, {"measurement": "deaths deemed treatment-related", "setting": "[2]; in vivo", "result": "none"}, {"measurement": "discontinuation, primary reason adverse event", "setting": "[2]; n = 69", "result": "2 (3) n (%)"}, {"measurement": "discontinuation, primary reason death", "setting": "[2]; n = 69", "result": "1 (1) n (%)"}, {"measurement": "TRAEs leading to dose interruptions", "setting": "[2]; overall", "result": 29, "unit": "%"}, {"measurement": "TRAEs leading to dose reductions", "setting": "[2]; overall", "result": 7, "unit": "%"}, {"measurement": "dose interruptions due to thrombocytopenia", "setting": "[2]; overall", "result": 17, "unit": "%"}, {"measurement": "patients who discontinued treatment due to TRAEs", "setting": "[2]; overall", "result": 4, "unit": "%"}, {"measurement": "serious TRAE anemia", "setting": "[2]; overall", "result": 2, "unit": "patients"}, {"measurement": "serious TRAE thrombocytopenia", "setting": "[2]; overall", "result": 4, "unit": "patients"}, {"measurement": "patients experiencing serious TRAEs", "setting": "[2]; overall, n = 69", "result": 7, "unit": "patients"}, {"measurement": "metabolism by CYP3A4", "setting": "CYP3A4", "result": "metabolized"}, {"measurement": "confirmed clinical response", "setting": "advanced malignancies; 69 patients", "result": "none and no confirmed clinical responses"}, {"measurement": "patients with stable disease as best response", "setting": "advanced malignancies; all with solid tumors", "result": "Twenty-one"}, {"measurement": "patients who maintained SD for ≥6 months", "setting": "advanced malignancies; in vivo", "result": 4, "unit": "patients"}, {"measurement": "discontinuation, primary reason disease progression", "setting": "advanced malignancies; n = 69", "result": "53 (77) n (%)"}]}, {"smiles": "Cc1noc(C)c1-c1cnc2c(-c3ccc(C(=O)O)cc3)cn([C@@H](C)c3ccccn3)c2c1", "note": "[PLX51107]", "values": [{"measurement": "INR increase, patients", "setting": "[3]", "result": 17, "unit": "%"}]}]}
